In PMC2796117 (Bioorganic & medicinal chemistry letters, 2009):

What was measured:
[1] = system: Shh signaling; conditions: cell lines, human primary keratinocytes, synthetic model of human skin; cited from earlier work
[2] = system: Gli activity (Shh pathway) in Shh-LIGHT2 cell line; test: Shh-LIGHT2 Gli-luciferase reporter assay; type: cell-based; conditions: for Gli repression / activity in Shh-LIGHT2 (in words): Shh-LIGHT2 cell line, concentrations ranging from 3.9 µM to 125 µM where stated
How it was run: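 Shh-LIGHT2 Gli-reporter cells stimulated with ShhN-conditioned DMEM containing 0.5% (v/v) calf serum, then exposed to test compound over a concentration series (3.9 to 125 µM where stated). Gli activity read by Bright Glo luciferase, and cytotoxicity by Cell Titer Glo. EC50 approximated from concentration curves. % ECmax is inhibition relative to cyclopamine's ECmax, or for cytotoxic compounds relative to the highest effective non-cytotoxic concentration.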

[3] = target: ShhN (Homo sapiens, UniProt Q15465); test: Surface plasmon resonance; type: binding
How it was run: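 Purified Sonic Hedgehog N-terminal peptide (ShhN) probed by surface plasmon resonance with test compound in PBS containing 5% (v/v) DMSO. Sensorgrams background-subtracted against DMSO. Binding expressed as KD in µM, with off-rates compared from the binding curves.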

[4] = system: Shh-LIGHT2 cells; test: Cytotoxicity by Cell Titer Glo; type: cell-based; conditions: for Cytotoxicity: Shh-LIGHT2 cells, cytotoxic above the stated concentration; for cytotoxicity (in words): any concentration
How it was run: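 Cell Titer Glo luminescence in Shh-LIGHT2 Gli-reporter cells. Values are approximations read from concentration curves. Where compounds are cytotoxic, the Gli % ECmax is taken at the highest effective non-cytotoxic concentration.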

ShhN, sequence (Q15465 24-197 limits assumed, species assumed): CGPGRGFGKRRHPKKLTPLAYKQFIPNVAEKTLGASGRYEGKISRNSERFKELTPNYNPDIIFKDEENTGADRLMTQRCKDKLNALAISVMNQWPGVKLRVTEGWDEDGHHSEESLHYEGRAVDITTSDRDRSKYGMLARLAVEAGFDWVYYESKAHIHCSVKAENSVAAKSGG

| SMILES | effect on Shh signaling [1] | Gli repression / activity in Shh-LIGHT2 (in words) [2] | % ECmax (footnote e) ([2]; taken relative to mock treatment (reporter values comparable to 6µM cyclopamine), cytotoxic compounds: highest effective non-cytotoxic concentration) [% ^e] | apparent off-rate ([3]; SPR, compared with the (2S, 6R) 13-membered homolog) | Binding / affinity for ShhN by SPR (in words) ([3]; purified ShhN, PBS buffer with 5% (v/v) DMSO) | Cytotoxicity [4] | cytotoxicity (in words) [4] |
| --- | --- | --- | --- | --- | --- | --- | --- |
| O=C(C[C@@H]1C/C=C/CCC(=O)O[C@H](c2ccccc2)CNC1=O)NCc1ccc(Cl)cc1 [(0, R, S) (2), robotnikinin] | blocks Shh signaling | strong concentration-dependent Gli repression | 91 | significantly longer | bound purified ShhN in a stoichiometric manner | none | neither compound displayed differences in cytotoxicity at any concentration |
| O=C(C[C@H]1C/C=C/CCCC(=O)O[C@@H](c2ccccc2)CNC1=O)NCc1ccc(Cl)cc1 [(1, S, R) (3)] |  | Gli suppression was ablated |  |  |  | none | neither compound displayed differences in cytotoxicity at any concentration |
